This is an account of results in ChEMBL document CHEMBL1143981, “Exploring the potential of 3'-O-carboxy esters of thymidine as inhibitors of ribonuclease A and angiogenin” (Bioorg Med Chem, 2008).

One experiment concerns the target Ribonuclease pancreatic. Put plainly: Activity at RNase A. In short, it runs like this: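 Spectrophotometric kinetics with 2',3'-cCMP substrate in oligo(vinylsulfonic acid)-free 0.1 M Mes–NaOH, pH 6.0, with 0.1 M NaCl. RNase A was at 10 µM. Substrate ranged 0.14–0.28 mM with inhibitor 0–6.7 µM, or 0.13–0.25 mM with inhibitor 0–62 µM, depending on compound. Inhibition constants came from initial velocities via Eadie–Hofstee plots (V vs V/[S]), using the slopes.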

Experiment [1] in a line: Inhibition of RNase A by precipitation assay. In a few lines: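 Yeast tRNA substrate (0.1 mg) in 0.1 M Tris–HCl, pH 7.5, with 5 mM EDTA and 10 µg HSA, 50 µl final. Enzyme (0.2 µM solution) was preincubated with inhibitor (225 µM solution) before addition. Reaction ran at 37 °C for 30 min. It was quenched with ice-cold 1.14 N perchloric acid containing 6 mM uranyl acetate, held on ice 30 min, then centrifuged at 4 °C.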

The target in experiment [2] is T1, Ribonuclease pancreatic (Homo sapiens) (UniProt P07998).
T1 sequence (whole entry): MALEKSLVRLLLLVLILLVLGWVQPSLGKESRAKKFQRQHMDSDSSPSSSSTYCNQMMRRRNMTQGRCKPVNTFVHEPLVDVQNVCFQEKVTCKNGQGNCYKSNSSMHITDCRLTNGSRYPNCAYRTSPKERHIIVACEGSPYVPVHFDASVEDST
Put plainly: Inhibition of RNase A assessed as tRNA degradation by agarose-gel based assay. In short, it runs like this:
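RNase A (0.66 µM solution) was preincubated 6 h with 1.5 mM inhibitor solution, 50 µl total. An aliquot was then mixed with yeast tRNA (5.0 mg/ml, freshly dissolved in RNase-free water) for 30 min. Samples ran on 1.1% agarose, and undegraded tRNA was visualized by ethidium bromide staining under UV.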

Each structure is given as a SMILES string. Activity calls are given as the source filed them. The rule behind the calls is not given here.

In general, Ki refers to a measure of affinity in units of concentration, obtained from inhibition or displacement. The low end stands for a stronger hold on the target, the high end for a looser hold on the target. In general, IC50 refers to the concentration that gives 50% inhibition. A high value points to lower potency.

On Ribonuclease pancreatic, `CC(=O)O[C@H]1C[C@H](n2cc(C)c(=O)[nH]c2=O)O[C@@H]1CO` came in with a Ki of 42 µM. This compound returned an IC50 in experiment [1] of 197 µM. Moreover, the outcome in experiment [2] was Active.

Take `Cc1cn([C@H]2C[C@H](OC(=O)c3ccccc3)[C@@H](CO)O2)c(=O)[nH]c1=O`: the affinity at Ribonuclease pancreatic corresponds to a Ki of 95 µM. In addition, in experiment [1], 341 µM corresponded to half-maximal inhibition (IC50). Further, the outcome in experiment [2] was Active.

At Ribonuclease pancreatic, `Cc1cn([C@H]2C[C@H](OP(=O)(O)O)[C@@H](CO)O2)c(=O)[nH]c1=O` showed a Ki of 13.2 µM. Moreover, the IC50 in experiment [1] amounted to 167 µM.

`Nc1ccn([C@@H]2O[C@H](CO)[C@@H](OP(=O)(O)O)[C@H]2O)c(=O)n1` returned a Ki at Ribonuclease pancreatic of 103 µM. For the same compound, half-maximal inhibition in experiment [1] (IC50) required 312 µM. Moreover, the result in experiment [2] was Active.
